Tests used:
[1] = Metabolic stability in human whole blood at 1000 dpm/pmol after 0.25 hrs at 37 degC; format: ADME, tissue-based; settings: read-out: Stability
In short: (§1)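 3H-labeled nucleoside (10 μM, 1,000 dpm/pmol) incubated in human or monkey whole blood at 37°C for 0–48 h. Aliquots centrifuged, supernatant extracted with acetonitrile, dried, redissolved in water and run on ion-pairing reverse-phase C18 HPLC (ammonium acetate/tetrabutylammonium phosphate pH 7.0, methanol) to measure parent and deaminated product. Each time point in replicate.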

[2] = Terminal half life in rhesus monkey at 33.3 mg/kg, iv administered as single dose; format: ADME, organism-based, Macaca mulatta; design: dose 33.3 mg/kg, route intravenous; settings: in vivo, read-out: beta t1/2 (converted)
In short: (§2)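 Three rhesus monkeys; single 33.3 mg/kg oral dose by gastric intubation in water, then after ≥4-week washout i.v. bolus via femoral vein in sterile normal saline; anesthetized (ketamine plus Telazol i.m.) for 4 h. Femoral venous blood at 0–24 h; serum by HPLC-UV 270 nm, 3TC internal standard. Noncompartmental analysis per animal and pooled; AUC by trapezoid extrapolated to infinity; F = AUCoral/AUCi.v.; MAT = MRToral − MRTi.v.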

[3] = Metabolic stability in rhesus monkey whole blood at 1000 dpm/pmol after 4 hrs at 37 degC; format: ADME, tissue-based, Macaca mulatta; settings: read-out: Stability; in short: as §1
[4] = AUC in rhesus monkey at 33.3 mg/kg, po administered as single dose; format: ADME, organism-based, Macaca mulatta; design: dose 33.3 mg/kg, route oral; settings: plasma; in short: as §2
[5] = Drug level in rhesus monkey cerebrospinal fluid at 33.3 mg/kg, po administered as single dose after 1 hr; format: ADME, organism-based, Macaca mulatta; design: dose 33.3 mg/kg, route oral; settings: read-out: Drug uptake
In short: (§3)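 Same three anesthetized rhesus monkeys given single 33.3 mg/kg oral (water, gastric intubation) or i.v. (saline, femoral vein) dose. CSF taken 1 h post-dose by cisternal or lumbar tap; 3TC internal standard added, analyzed by reverse-phase HPLC with UV detection at 270 nm against standards in water (0.1–25 μg/ml).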

[6] = Metabolic stability in human whole blood at 1000 dpm/pmol after 24 hrs at 37 degC; format: ADME, tissue-based; settings: read-out: Stability; in short: as §1
[7] = AUC in rhesus monkey at 33.3 mg/kg, iv administered as single dose; format: ADME, organism-based, Macaca mulatta; design: dose 33.3 mg/kg, route intravenous; settings: plasma; in short: as §2
[8] = Tmax in rhesus monkey at 33.3 mg/kg, iv administered as single dose; format: ADME, organism-based, Macaca mulatta; design: dose 33.3 mg/kg, route intravenous; settings: in vivo
In short: (§4)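 Three rhesus monkeys, anesthetised with ketamine plus tiletamine/zolazepam, received a single 33.3 mg/kg bolus in sterile normal saline via the femoral vein. Serum was acetonitrile-extracted with 3TC as internal standard and assayed by reverse-phase HPLC-UV at 270 nm. Peak concentration and its time were taken as observed; noncompartmental analysis.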

[9] = Stability in rhesus monkey urine at 33.3 mg/kg assessed as unchanged drug dose administered as single dose during 8 hrs; format: ADME, organism-based, Macaca mulatta; design: dose 33.3 mg/kg; settings: read-out: Stability
In short: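 Catheterized rhesus monkeys given single 33.3 mg/kg oral or i.v. dose; urine collected in intervals over 0–8 h, kept on ice then frozen at −70°C; diluted 20-fold (oral) or 50-fold (i.v.), 3TC internal standard added, parent and deaminated uridine metabolite quantified by HPLC-UV 270 nm; percent of dose recovered.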

[10] = Cmax in rhesus monkey at 33.3 mg/kg, iv administered as single dose; format: ADME, organism-based, Macaca mulatta; design: dose 33.3 mg/kg, route intravenous; settings: in vivo; in short: as §4
[11] = Metabolic stability in rhesus monkey whole blood at 1000 dpm/pmol after 8 hrs at 37 degC; format: ADME, tissue-based, Macaca mulatta; settings: read-out: Stability; in short: as §1
[12] = Drug level in rhesus monkey cerebrospinal fluid at 33.3 mg/kg, iv administered as single dose after 1 hr; format: ADME, organism-based, Macaca mulatta; design: dose 33.3 mg/kg, route intravenous; settings: read-out: Drug uptake; in short: as §3
[13] = Metabolic stability in rhesus monkey whole blood at 1000 dpm/pmol after 0.5 hrs at 37 degC; format: ADME, tissue-based, Macaca mulatta; settings: read-out: Stability; in short: as §1
[14] = Metabolic stability in human whole blood at 1000 dpm/pmol after 8 hrs at 37 degC; format: ADME, tissue-based; settings: read-out: Stability; in short: as §1
[15] = Apparent oral clearance in rhesus monkey at 33.3 mg/kg, po administered as single dose; format: ADME, organism-based, Macaca mulatta; design: dose 33.3 mg/kg, route oral; settings: in vivo; in short: as §2
[16] = Metabolic stability in human whole blood at 1000 dpm/pmol after 48 hrs at 37 degC; format: ADME, tissue-based; settings: read-out: Stability; in short: as §1
[17] = Metabolic stability in human whole blood at 1000 dpm/pmol after 2 hrs at 37 degC; format: ADME, tissue-based; settings: read-out: Stability; in short: as §1
[18] = Metabolic stability in human whole blood at 1000 dpm/pmol after 4 hrs at 37 degC; format: ADME, tissue-based; settings: read-out: Stability; in short: as §1
[19] = Oral bioavailability in rhesus monkey at 33.3 mg/kg, po administered as single dose; format: ADME, organism-based, Macaca mulatta; settings: in vivo; in short: as §2
Hepatitis C virus = assay: Antiviral activity against HCV in human Huh7 cells by replicon based assay; format: functional, Hepacivirus hominis; settings: Huh-7
[20] = Metabolic stability in rhesus monkey whole blood at 1000 dpm/pmol after 10 hrs at 37 degC; format: ADME, tissue-based, Macaca mulatta; settings: read-out: Stability; in short: as §1
[21] = Drug level in rhesus monkey cerebrospinal fluid assessed as 2'-deoxy-2'-fluoro-2'-C-methyluridine level at 33.3 mg/kg, iv administered as single dose after 1 hr; format: ADME, organism-based, Macaca mulatta; design: dose 33.3 mg/kg, route intravenous; settings: in vivo, read-out: Drug uptake; in short: as §3
[22] = Clearance in rhesus monkey at 33.3 mg/kg, iv administered as single dose; settings: in vivo
[23] = Metabolic stability in human whole blood at 1000 dpm/pmol after 10 hrs at 37 degC; format: ADME, tissue-based; settings: read-out: Stability; in short: as §1
[24] = Mean residence time in rhesus monkey at 33.3 mg/kg, po administered as single dose; format: ADME, organism-based, Macaca mulatta; design: dose 33.3 mg/kg, route oral; settings: in vivo; in short: as §2
HepG2 = assay: Cytotoxicity against human HepG2 cells; format: cell-based
[25] = Apparent volume of distribution with respect to bioavailability in rhesus monkey at 33.3 mg/kg, po administered as single dose; format: ADME, organism-based, Macaca mulatta; settings: in vivo, read-out: Vc/F; in short: as §2
[26] = Metabolic stability in human whole blood at 1000 dpm/pmol after 1 hr at 37 degC; format: ADME, tissue-based; settings: read-out: Stability; in short: as §1
[27] = Clearance in rhesus monkey at 33.3 mg/kg, po administered as single dose; format: ADME, organism-based, Macaca mulatta; design: dose 33.3 mg/kg, route oral; settings: in vivo; in short: as §2
[28] = Terminal half life in rhesus monkey at 33.3 mg/kg, po administered as single dose; format: ADME, organism-based, Macaca mulatta; design: dose 33.3 mg/kg, route oral; settings: in vivo, read-out: beta t1/2 (converted); in short: as §2
[29] = Metabolic stability in rhesus monkey whole blood at 1000 dpm/pmol after 24 hrs at 37 degC; format: ADME, tissue-based, Macaca mulatta; settings: read-out: Stability; in short: as §1
Rhesus monkey [30] = assay: Mean absorption time in rhesus monkey at 33.3 mg/kg, po administered as single dose; format: ADME, organism-based, Macaca mulatta; design: dose 33.3 mg/kg, route oral; settings: in vivo; in short: as §2
[31] = Metabolic stability in human whole blood at 1000 dpm/pmol after 0.5 hrs at 37 degC; format: ADME, tissue-based; settings: read-out: Stability; in short: as §1
[32] = Metabolic stability in rhesus monkey whole blood at 1000 dpm/pmol after 1 hr at 37 degC; format: ADME, tissue-based, Macaca mulatta; settings: read-out: Stability; in short: as §1
[33] = Metabolic stability in rhesus monkey whole blood at 1000 dpm/pmol after 0.25 hrs at 37 degC; format: ADME, tissue-based, Macaca mulatta; settings: read-out: Stability; in short: as §1
Rhesus monkey [34] = assay: Apparent volume of distribution with respect to bioavailability in rhesus monkey at 33.3 mg/kg, iv administered as single dose; format: ADME, organism-based, Macaca mulatta; settings: in vivo; in short: as §2
[35] = Volume of distribution at steady state in rhesus monkey at 33.3 mg/kg, iv administered as single dose; format: ADME, organism-based, Macaca mulatta; design: dose 33.3 mg/kg, route intravenous; settings: in vivo, read-out: Vdss; in short: as §2
[36] = Metabolic stability in rhesus monkey whole blood at 1000 dpm/pmol after 48 hrs at 37 degC; format: ADME, tissue-based, Macaca mulatta; settings: read-out: Stability; in short: as §1
[37] = Mean residence time in rhesus monkey at 33.3 mg/kg, iv administered as single dose; format: ADME, organism-based, Macaca mulatta; design: dose 33.3 mg/kg, route intravenous; settings: in vivo; in short: as §2
[38] = Metabolic stability in rhesus monkey whole blood at 1000 dpm/pmol after 2 hrs at 37 degC; format: ADME, tissue-based, Macaca mulatta; settings: read-out: Stability; in short: as §1
[39] = Metabolic stability in human whole blood assessed as 2'-deoxy-2'-fluoro-2'-C-methyluridine level at 1000 dpm/pmol after 24 hrs at 37 degC; format: ADME, tissue-based; in short: as §1
[40] = Metabolic stability in rhesus monkey whole blood assessed as 2'-deoxy-2'-fluoro-2'-C-methyluridine level at 1000 dpm/pmol after 24 hrs at 37 degC; format: ADME, tissue-based, Macaca mulatta; in short: as §1

## C[C@@]1(F)[C@H](O)[C@@H](CO)O[C@H]1n1ccc(N)nc1=O
[1]
  remaining at 0.25 h: 100%
[2]
  half-life: 4.54 h
[3]
  remaining at 4 h: 100%
[4]
  AUC: 44.1 µM·h
[5]
  concentration at 1 h: 280 nM
[6]
  remaining at 24 h: 95.1%
[7]
  AUC: 235 µM·h
[8]
  Tmax: 0.25 h
[9]
  dose excreted at 8 h: 6%
[10]
  Cmax: 154000 nM
[11]
  remaining at 8 h: 100%
[12]
  concentration at 1 h: 3670 nM
[13]
  remaining at 0.5 h: 100%
[14]
  remaining at 8 h: 100%
[15]
  CL/F: 48 mL/min/kg
[16]
  remaining at 48 h: 83.7%
[17]
  remaining at 2 h: 100%
[18]
  remaining at 4 h: 100%
[19]
  bioavailability: 24%
Hepatitis C virus
  EC90: 5.4 µM
[20]
  remaining at 10 h: 97.2%
[21]
  concentration: 1380 nM
[22]
  clearance: 10 mL/min/kg
[23]
  remaining at 10 h: 99.1%
[24]
  MRT: 7.11 h
HepG2
  Activity: > 100 µM
[25]
  Vd/F: 21.9 L/kg
[26]
  remaining at 1 h: 100%
[27]
  CL/F: 48 mL/min/kg
[28]
  half-life: 5.64 h
[29]
  remaining at 24 h: 93.1%
Rhesus monkey [30]
  MAT: 4.61 h
[31]
  remaining at 0.5 h: 100%
[32]
  remaining at 1 h: 100%
[33]
  remaining at 0.25 h: 100%
Rhesus monkey [34]
  Vc/F: 4.8 L/kg
[35]
  Vd: 1.51 L/kg
[36]
  remaining at 48 h: 80%
[37]
  MRT: 2.5 h
[38]
  remaining at 2 h: 100%

## C[C@@]1(F)[C@H](O)[C@@H](CO)O[C@H]1n1ccc(=O)[nH]c1=O
[39]
  Stability: 4.9%
[40]
  Stability: 6.9%
